In ChEMBL document CHEMBL2021802, “Synthesis and Evaluation of the Metabolites of AMG 221, a Clinical Candidate for the Treatment of Type 2 Diabetes” (ACS Med Chem Lett, 2011):

How the values were obtained:
[1] = Volume of distribution at steady state in Sprague-Dawley rat at 2 mg/kg, iv and 10 mg/kg, po; type: ADME, organism-based; settings: in vivo, read-out: Vdss
Procedure, shortened: (§1)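 Male Sprague-Dawley rats. IV dosing at 2 mg/kg in DMSO. Oral dosing at 10 mg/kg in 0.1% Tween-80/0.5% CMC/99.4% water. Reported: CL, Vss, t1/2 (terminal t1/2 where marked), MRT and oral F.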

[2] = Clearance in Sprague-Dawley rat at 2 mg/kg, iv and 10 mg/kg, po; type: ADME, organism-based; settings: in vivo; procedure, shortened: as §1
[3] = target: 11-beta-hydroxysteroid dehydrogenase 1 (Mus musculus, UniProt P50172); experiment: Inhibition of mouse 11beta-HSD1 expressed in Escherichia coli using [3H]cortisone as substrate by scintillation proximity assay
[4] = Half life in Sprague-Dawley rat at 2 mg/kg, iv and 10 mg/kg, po; type: ADME, organism-based; settings: in vivo; procedure, shortened: as §1
[5] = Oral bioavailability in Sprague-Dawley rat at 10 mg/kg; type: ADME, organism-based; settings: in vivo; procedure, shortened: as §1
[6] = Volume of distribution at steady state in CD1 mouse at 2 mg/kg, iv and 10 mg/kg, po; type: ADME, organism-based; settings: in vivo, read-out: Vdss
Procedure, shortened: (§2)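 Male CD1 mice. IV dosing at 2 mg/kg, formulated either in 20% captisol/80% water or in 10% dimethylacetamide/23% water/67% PEG 400. Oral dosing at 10 mg/kg, formulated either in 10% Pluronic F108/90% OraPlus or in 0.1% Tween-80/0.5% CMC in water. Reported: CL, Vss, t1/2 and oral F.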

[7] = Terminal half life in Sprague-Dawley rat at 2 mg/kg, iv and 10 mg/kg, po; type: ADME, organism-based; settings: in vivo, read-out: beta t1/2 (converted); procedure, shortened: as §1
in vivo = settings: mouse, adipose tissue fat / plasma, po, 50 mg/kg
[8] = Clearance in CD1 mouse at 2 mg/kg, iv and 10 mg/kg, po; type: ADME, organism-based; settings: in vivo; procedure, shortened: as §2
Plasma [9] = experiment: Free plasma concentration in po dosed mouse after 4 hrs; type: ADME, organism-based; settings: in vivo
[10] = Plasma protein binding in po dosed mouse after 4 hrs; type: ADME, organism-based; settings: read-out: PPB (converted)
[11] = Half life in CD1 mouse at 2 mg/kg, iv and 10 mg/kg, po; type: ADME, organism-based; settings: in vivo; procedure, shortened: as §2
[12] = Oral bioavailability in CD1 mouse at 10 mg/kg; type: ADME, organism-based; settings: in vivo; procedure, shortened: as §2
[13] = Drug uptake in mouse adipose tissue fat at 30 mg/kg, po after 6 hrs; type: ADME, organism-based; parameters: dose 30 mg/kg, route oral; settings: read-out: Drug uptake
[14] = Drug uptake in mouse adipose tissue fat at 10 mg/kg, po after 4 hrs; type: ADME, organism-based; parameters: dose 10 mg/kg, route oral; settings: read-out: Drug uptake
[15] = Drug uptake in mouse adipose tissue fat at 10 mg/kg, po after 6 hrs; type: ADME, organism-based; parameters: dose 10 mg/kg, route oral; settings: read-out: Drug uptake
Mus musculus [16] = experiment: Ex vivo inhibition of 11beta-HSD1 in mouse adipose tissue at 10 mg/kg, po after 2 hrs; type: functional
Procedure, shortened: (§3)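 Mice dosed orally at 10 or 30 mg/kg. Adipose 11β-HSD1 activity measured ex vivo as percent inhibition.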

Mus musculus [17] = experiment: Ex vivo inhibition of 11beta-HSD1 in mouse adipose tissue at 30 mg/kg, po after 6 hrs; type: functional; procedure, shortened: as §3
[18] = Plasma concentration in mouse at 30 mg/kg, po after 4 hrs; type: ADME, organism-based; parameters: dose 30 mg/kg, route oral
[19] = Drug uptake in mouse adipose tissue fat at 30 mg/kg, po after 4 hrs; type: ADME, organism-based; parameters: dose 30 mg/kg, route oral; settings: read-out: Drug uptake
[20] = Plasma concentration in mouse at 30 mg/kg, po after 2 hrs; type: ADME, organism-based; parameters: dose 30 mg/kg, route oral
[21] = Plasma concentration in mouse at 30 mg/kg, po after 6 hrs; type: ADME, organism-based; parameters: dose 30 mg/kg, route oral
[22] = Drug uptake in mouse adipose tissue fat at 10 mg/kg, po after 2 hrs; type: ADME, organism-based; parameters: dose 10 mg/kg, route oral; settings: read-out: Drug uptake
[23] = Drug uptake in mouse adipose tissue fat at 10 mg/kg, po after 8 hrs; type: ADME, organism-based; parameters: dose 10 mg/kg, route oral; settings: read-out: Drug uptake
Plasma [24] = experiment: Free plasma concentration in mouse at 30 mg/kg, po after 4 hrs; type: ADME, organism-based; parameters: dose 30 mg/kg, route oral; settings: in vivo
Procedure, shortened: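 Mice dosed orally at 30 mg/kg and sampled at 4 h. Free plasma concentration calculated from total plasma level using mouse plasma protein binding.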

[25] = Plasma concentration in mouse at 30 mg/kg, po after 8 hrs; type: ADME, organism-based; parameters: dose 30 mg/kg, route oral
[26] = Plasma concentration in mouse at 10 mg/kg, po after 8 hrs; type: ADME, organism-based; parameters: dose 10 mg/kg, route oral
[27] = Plasma concentration in mouse at 10 mg/kg, po after 6 hrs; type: ADME, organism-based; parameters: dose 10 mg/kg, route oral
Mus musculus [28] = experiment: Ex vivo inhibition of 11beta-HSD1 in mouse adipose tissue at 10 mg/kg, po after 4 hrs; type: functional; procedure, shortened: as §3
[29] = Drug uptake in mouse adipose tissue fat at 30 mg/kg, po after 2 hrs; type: ADME, organism-based; parameters: dose 30 mg/kg, route oral; settings: read-out: Drug uptake
Mus musculus [30] = experiment: Ex vivo inhibition of 11beta-HSD1 in mouse adipose tissue at 30 mg/kg, po after 2 hrs; type: functional; procedure, shortened: as §3
[31] = Plasma protein binding in mouse at 30 mg/kg, po after 4 hrs; type: ADME, organism-based; parameters: dose 30 mg/kg, route oral; settings: read-out: PPB (converted)
[32] = Drug uptake in mouse adipose tissue fat at 30 mg/kg, po after 8 hrs; type: ADME, organism-based; parameters: dose 30 mg/kg, route oral; settings: read-out: Drug uptake
Mus musculus [33] = experiment: Ex vivo inhibition of 11beta-HSD1 in mouse adipose tissue at 30 mg/kg, po after 4 hrs; type: functional; procedure, shortened: as §3
[34] = Plasma concentration in mouse at 10 mg/kg, po after 4 hrs; type: ADME, organism-based; parameters: dose 10 mg/kg, route oral
[35] = Plasma concentration in mouse at 10 mg/kg, po after 2 hrs; type: ADME, organism-based; parameters: dose 10 mg/kg, route oral
Mus musculus [36] = experiment: Ex vivo inhibition of 11beta-HSD1 in mouse adipose tissue at 30 mg/kg, po after 8 hrs; type: functional; procedure, shortened: as §3

Chain of 11-beta-hydroxysteroid dehydrogenase 1 (P50172 whole entry): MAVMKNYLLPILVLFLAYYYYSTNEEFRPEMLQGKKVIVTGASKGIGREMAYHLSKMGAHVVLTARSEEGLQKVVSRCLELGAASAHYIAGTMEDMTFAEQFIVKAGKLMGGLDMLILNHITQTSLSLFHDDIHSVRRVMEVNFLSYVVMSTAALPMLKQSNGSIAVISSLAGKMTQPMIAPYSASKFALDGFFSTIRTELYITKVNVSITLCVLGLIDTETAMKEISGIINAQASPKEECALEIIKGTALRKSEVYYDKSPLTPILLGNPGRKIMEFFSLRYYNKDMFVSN

Work on `CC(C)[C@]1(C)SC(N[C@H]2C[C@H]3C[C@@H]2C[C@H]3O)=NC1=O` yielded a Vd [1] of 1.43 L/kg, a clearance [2] of 12.3 mL/min/kg and a Ki [3] of 0.181 µM. The half-life [4] was 2.41 h.
Compound `CC(C)(O)[C@]1(C)SC(N[C@H]2C[C@@H]3CC[C@H]2C3)=NC1=O` has a Vd [1] of 0.53 L/kg, a clearance [2] of 32 mL/min/kg and a bioavailability [5] of 53%. For the same compound, the half-life [4] was 0.24 h.
In the case of `CC(C)[C@]1(C)SC(N[C@H]2C[C@@H]3CC[C@H]2C3)=NC1=O`, the Vd [6] is reported as 0.9 L/kg, the half-life [7] is reported as 12.2 h and the Vd [1] is reported as 1.53 L/kg. For the same compound, the Kp (in vivo) was 1.34, the clearance [8] was 55.2 mL/min/kg and the “Cp(f)” value (Plasma [9]) was 240 nM. The fraction unbound at 4 h [10] was 0.099, the half-life [11] was 3.32 h and the clearance [2] was 19.3 mL/min/kg. For the same compound, the bioavailability [5] was 34% and the bioavailability [12] was 31%.
In the case of `CC(C)[C@]1(C)SC(N[C@H]2C[C@H]3C[C@@H]2CC3=O)=NC1=O`, the Ki [3] is reported as 0.23 µM.
In the case of `CC(C)[C@]1(C)SC(N[C@H]2C[C@H]3C[C@@H]2C[C@@H]3O)=NC1=O`, the concentration at 6 h [13] is reported as 2020 nM, the Vd [6] is reported as 1.43 L/kg and the concentration at 4 h [14] is reported as 820 nM. The Vd [1] was 0.97 L/kg, the concentration at 6 h [15] was 220 nM and the inhibition in vivo at 10 mg/kg (Mus musculus [16]) was 38%. For the same compound, the inhibition in vivo at 30 mg/kg (Mus musculus [17]) was 36%, the concentration at 4 h [18] was 3590 nM and the concentration at 4 h [19] was 980 nM. It also gave a concentration at 2 h [20] of 19500 nM, a concentration at 6 h [21] of 1710 nM and a clearance [8] of 24.7 mL/min/kg. For the same compound, the concentration at 2 h [22] was 980 nM, the concentration at 8 h [23] was 130 nM and the “Cp(f)” value (Plasma [24]) was 2100 nM. For the same compound, the concentration at 8 h [25] was 390 nM, the half-life [11] was 5.72 h and the clearance [2] was 7.33 mL/min/kg. For the same compound, the concentration at 8 h [26] was 190 nM, the concentration at 6 h [27] was 380 nM and the inhibition in vivo at 10 mg/kg (Mus musculus [28]) was 31%. The concentration at 2 h [29] was 4670 nM, the bioavailability [5] was 58% and the inhibition in vivo at 30 mg/kg (Mus musculus [30]) was 51%. For the same compound, the Ki [3] was 0.152 µM, the fraction unbound at 4 h [31] was 0.591 and the bioavailability [12] was greater than 100%. For the same compound, the concentration at 8 h [32] was 580 nM, the inhibition in vivo at 30 mg/kg (Mus musculus [33]) was 46% and the concentration at 4 h [34] was 1050 nM. For the same compound, the half-life [4] was 2.17 h, the concentration at 2 h [35] was 4500 nM and the inhibition in vivo at 30 mg/kg (Mus musculus [36]) was 36%.
